This note sets out measurements from PubChem BioAssay.

Calls of active or inactive are those of the source.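 The calls were made as follows, unless noted: active = Her2 level under about 52% in both replicate screens, with viability over 70% of control (limit read from the data); inconclusive = Her2 under the limit in one screen only, or viability under 70%; inactive = Her2 level above the set limit.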

A short description of assay [1]: Her2 expression decrease, cell viability multiplex – SKBR3 breast tumor cells, AlphaScreen, ATP viability, primary screen (AID 461).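 As to Her2 level: lower value means less Her2 protein in the cells.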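 As to viability: percent of carrier control wells set as 100% viability.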 To be noted: SKBR3 Her2 protein level, 18-24 h, measured here: SKBR3 viability, ATP luminescence, at 10 µM. (Alpha assays give light when donor and acceptor beads are brought close together.)
The target in assay [2] is Receptor tyrosine-protein kinase erbB-2 (Homo sapiens) (UniProt P04626). The assay is described as above. To be noted: 18-24 h, at 10 µM, stronger effect = lower value.
A short description of assay [3]: reduced viability of SK-BR-3 breast cancer cells – cell-based, 24 h, human, pilot screen (AID 572;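 active = viability at or below 10% of carrier control in both of two separate runs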;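 also: compound exposure lasted between 18 and 24 h rather than exactly 24 h; 100% = carrier-treated control wells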). To be noted: SK-BR-3 viability, CellTiter-Glo luminescence, at 10 µM, stronger effect = lower value.
Assay [4] in a line: HUVEC growth inhibition – cell-based, human, primary screen (AID 575;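 active = viability at or below 30% in both replicate assays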;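 also: 100% = median of untreated cell wells with 0.1% DMSO on each plate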). To be noted: HUVEC proliferation, CellTiter-Glo luminescence, 72 h; at 10 µM; stronger effect = lower value. In short, it runs like this:
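material = primary HUVEC, no more than 12 passages | input = 1250 cells per well | controls = vehicle and MePR control wells | measured by = CTG luminescence | times = 72 h compound incubation | format = collagen-coated 384-well format | read-out = % viability vs DMSO wells | doses = single 10 µM dose, 0.1% DMSO, from 5x medium stock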
On the technique in general: ATP-based viability assays read luminescence as a measure of living cells.

The nature of assay [5]: H69AR cell proliferation blockers – human, duplicate replicates, primary screen (AID 580;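 active = viability at or under a set limit in both replicates, limit being median viability minus 3 SD, cut at about 48% in these data, passing the limit was not always enough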;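 also: 100% = mean luminescence of untreated wells and 0% = no signal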). To be noted: H69AR lung tumor cells viability, ATP luminescence, 72 h; at 10 µM; stronger effect = lower value.
Assay [6] is described as follows: MRP1 drug-resistance reversers in H69AR cells – cell-based, doxorubicin co-treatment, pilot screen (AID 601;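 active = viability loss from added drug above about 55%, and viability with drug at most 40%, in both replicates, limit read from the data, passing the limit was not always enough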). To be noted: CellTiter-Glo, 72 h, at 10 µM; for differential viability (reversal): stronger effect = higher value.
Assay [7] can be described thus: yeast transport mutant growth inhibition pilot in 384-well plates, post-Golgi transport modulator project (AID 636; in the data active = inhibition above about 31%). To be noted: absorbance 615 nm, about 18 h, stronger effect = higher value.
The nature of assay [8]: growth suppression of yeast trafficking mutant, preliminary HTS, modulators of trafficking downstream of Golgi apparatus project, 1536-format plate, OD 615 nm (AID 637; in the data active = inhibition above about 30%). To be noted: yeast transport mutant growth, absorbance 615 nm, 18 h; stronger effect = higher value.
The mark [9] stands for this setting: H69AR cells + 2 uM doxorubicin, measured here: viability with 2 uM doxorubicin, stronger effect = lower value.
[10] abbreviates: H69AR cells, compound alone cytotoxicity.

Chain of Receptor tyrosine-protein kinase erbB-2 (Homo sapiens) (P04626 whole entry, looked up): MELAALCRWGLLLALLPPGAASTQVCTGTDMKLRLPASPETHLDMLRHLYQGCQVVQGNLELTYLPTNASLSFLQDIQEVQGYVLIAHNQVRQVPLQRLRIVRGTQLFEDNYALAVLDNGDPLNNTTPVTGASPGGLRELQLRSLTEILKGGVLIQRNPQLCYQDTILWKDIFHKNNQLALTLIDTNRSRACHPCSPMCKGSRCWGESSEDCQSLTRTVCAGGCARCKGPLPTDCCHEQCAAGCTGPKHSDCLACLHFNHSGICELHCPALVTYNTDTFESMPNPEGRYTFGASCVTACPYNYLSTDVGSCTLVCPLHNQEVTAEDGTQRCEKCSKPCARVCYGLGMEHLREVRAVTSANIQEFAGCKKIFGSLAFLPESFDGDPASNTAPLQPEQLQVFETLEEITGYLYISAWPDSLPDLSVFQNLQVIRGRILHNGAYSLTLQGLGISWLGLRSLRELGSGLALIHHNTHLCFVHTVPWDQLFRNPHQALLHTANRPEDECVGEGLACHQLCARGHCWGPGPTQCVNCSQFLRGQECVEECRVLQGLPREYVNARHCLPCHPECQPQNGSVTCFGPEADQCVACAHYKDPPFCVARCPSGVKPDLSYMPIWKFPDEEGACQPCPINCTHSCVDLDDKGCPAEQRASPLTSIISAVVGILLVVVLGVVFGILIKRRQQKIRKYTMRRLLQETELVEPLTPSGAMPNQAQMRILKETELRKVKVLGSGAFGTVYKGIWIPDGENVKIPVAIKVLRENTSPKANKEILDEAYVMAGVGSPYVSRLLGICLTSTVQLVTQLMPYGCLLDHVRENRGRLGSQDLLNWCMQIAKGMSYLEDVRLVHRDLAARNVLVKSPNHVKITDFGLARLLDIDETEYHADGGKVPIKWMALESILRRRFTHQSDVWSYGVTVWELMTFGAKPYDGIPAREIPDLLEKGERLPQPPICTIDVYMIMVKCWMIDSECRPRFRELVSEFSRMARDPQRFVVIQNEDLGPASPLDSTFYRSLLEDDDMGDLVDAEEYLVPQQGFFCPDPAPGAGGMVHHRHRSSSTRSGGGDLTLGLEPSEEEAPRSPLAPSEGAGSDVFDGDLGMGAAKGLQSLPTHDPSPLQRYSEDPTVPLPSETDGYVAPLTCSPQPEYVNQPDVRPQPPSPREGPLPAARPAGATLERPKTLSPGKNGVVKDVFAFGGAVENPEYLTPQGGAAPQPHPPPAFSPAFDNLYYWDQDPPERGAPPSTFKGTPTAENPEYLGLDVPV

Regarding `Oc1ccc2cccnc2c1`, the viability in assay [1] is 94.5%; in assay [3] it was 94.5% (inactive); in assay [4], 107% (inactive); in assay [5], 106% (inactive); in assay [6] (setting [9]), 100%; in assay [6] (setting [10]), 106%. Further, in assay [2], the Her2 level was 108% (inactive). The differential viability (reversal) in assay [6] (H69AR cells + 2 uM doxorubicin) is 5.68% (inactive). Moreover, the values for the inhibition in assay [7] and in assay [8] were -4.8% (inactive) and -8.41% (inactive), respectively.
As for `CCOC(=O)c1c(-c2cccs2)csc1NC(=O)CCCC(=O)O`, the viability is 110% in assay [1]; 110% (inactive) in assay [3]; 78.3% (inactive) in assay [4]; 83.4% (inactive) in assay [5]; 82.4% in assay [6] (setting [9]); 83.4% in assay [6] (setting [10]). In addition, in assay [2], the Her2 level is 87% (inactive). Moreover, the differential viability (reversal) in assay [6] (H69AR cells + 2 uM doxorubicin) was 1.06% (inactive). Moreover, the inhibition is -5.79% (inactive) in assay [7] and -3.27% (inactive) in assay [8].
Take `CCOC(=O)c1c(NC(=O)c2nn(CC)cc2Br)c(C#N)cn1-c1ccccc1`: the viability in assay [1] is 78%; in assay [3] it was 78% (inactive); in assay [4], 62.5% (inactive); in assay [5], 74.8% (inactive); in assay [6] (setting [9]), 72.2%; in assay [6] (setting [10]), 74.8%. Moreover, in assay [2], the Her2 level is 90% (inactive). In assay [6] (H69AR cells + 2 uM doxorubicin), the differential viability (reversal) is 2.55% (inactive). Moreover, the inhibition in assay [7] was -4.61% (inactive); in assay [8], -6.17% (inactive).
As for `CCOc1ccc(OCc2ccc(C(=O)Nc3cccc(C)n3)o2)cc1`, the viability in assay [1] was 101%; in assay [3] it was 101% (inactive); in assay [4], 84.1% (inactive); in assay [5], 93.4% (inactive); in assay [6] (setting [9]), 87.3%; in assay [6] (setting [10]), 93.4%. The Her2 level in assay [2] is 85% (inactive). Further, in assay [6] (H69AR cells + 2 uM doxorubicin), the differential viability (reversal) was 6.08% (inactive). For the same compound, the inhibition in assay [7] was -1.58% (inactive); in assay [8] it was -1.61% (inactive).
On to `CCCCCc1c(C)nc(Nc2nc(C)c3cc(OC)ccc3n2)[nH]c1=O`, for which the viability in assay [1] is 92.5%; in assay [3] it was 92.5% (inactive); in assay [4] it was 55.2% (inactive); in assay [5] it was 78% (inactive); in assay [6] (setting [9]), 55.7%; in assay [6] (setting [10]), 78%. For the same compound, the Her2 level in assay [2] is 85.5% (inactive). Besides, the differential viability (reversal) in assay [6] (H69AR cells + 2 uM doxorubicin) was 22.3% (inactive). Moreover, the inhibition in assay [7] is -7.7% (inactive); in assay [8], 11.1% (inactive).
As for `CCN(CC)S(=O)(=O)c1ccc(NC2c3ccccc3C(=O)N2CCN2CCOCC2)cc1` (stereo not given), the viability in assay [1] was 101%; in assay [3], 101% (inactive); in assay [4], 85.2% (inactive); in assay [5] it was 87% (inactive); in assay [6] (setting [9]) it was 76.2%; in assay [6] (setting [10]), 87%. Also, the Her2 level in assay [2] is 105% (inactive). For the same compound, the differential viability (reversal) in assay [6] (H69AR cells + 2 uM doxorubicin) was 10.8% (inactive). The inhibition in assay [7] was -1.54% (inactive); in assay [8] it was -0.83% (inactive).
On to `CN1C(=O)CCC1(O)c1ccccc1` (stereo not given), for which the viability in assay [1] is 89%; in assay [3], 89% (inactive); in assay [4], 116% (inactive); in assay [5], 92.3% (inactive); in assay [6] (setting [9]), 91.3%; in assay [6] (setting [10]), 92.3%. For the same compound, the Her2 level in assay [2] was 98% (inactive). Also, the differential viability (reversal) in assay [6] (H69AR cells + 2 uM doxorubicin) was 0.975% (inactive). The inhibition in assay [7] is 0.91% (inactive); in assay [8] it was -8.17% (inactive).
As to `CCOc1cc(C(=O)N2CCN=C2SC)cc(OCC)c1OCC`, the viability is 91.5% in assay [1]; 91.5% (inactive) in assay [3]; 87.4% (inactive) in assay [4]; 105% (inactive) in assay [5]; 95.2% in assay [6] (setting [9]); 105% in assay [6] (setting [10]). Also, the Her2 level in assay [2] is 83% (inactive). Further, in assay [6] (H69AR cells + 2 uM doxorubicin), the differential viability (reversal) was 10.1% (inactive). Also, the inhibition in assay [7] was -4.73% (inactive); in assay [8], 9.05% (inactive).
With `COC(=O)Nc1ccccc1C(=O)N1CCCCC1`, the viability in assay [1] is 100%; in assay [3] it was 100% (inactive); in assay [4], 95.8% (inactive); in assay [5] it was 99% (inactive); in assay [6] (setting [9]), 92.9%; in assay [6] (setting [10]), 99%. For the same compound, the Her2 level in assay [2] was 93% (inactive). The differential viability (reversal) in assay [6] (H69AR cells + 2 uM doxorubicin) is 6.15% (inactive). Also, the inhibition was -5.33% (inactive) in assay [7] and -0.49% (inactive) in assay [8].
Turning to `Cc1n[nH]c(C)c1S(=O)(=O)N1CCN(c2ccccn2)CC1`, the viability was 99.5% in assay [1]; 99.5% (inactive) in assay [3]; 111% (inactive) in assay [4]; 103% (inactive) in assay [5]; 99.8% in assay [6] (setting [9]); 103% in assay [6] (setting [10]). In addition, the Her2 level in assay [2] is 108% (inactive). Further, the differential viability (reversal) in assay [6] (H69AR cells + 2 uM doxorubicin) is 3.44% (inactive). Also, the figures for the inhibition in assay [7] and in assay [8] were -0.26% (inactive) and -4.29% (inactive), respectively.
Regarding `CC1(C)Cc2c(sc3c2C2=NCCN2C=N3)CO1`, the viability in assay [1] was 111%; in assay [3], 111% (inactive); in assay [4], 91.5% (inactive); in assay [5] it was 90.9% (inactive); in assay [6] (setting [9]), 89.2%; in assay [6] (setting [10]) it was 90.9%. The Her2 level in assay [2] is 104% (inactive). Besides, in assay [6] (H69AR cells + 2 uM doxorubicin), the differential viability (reversal) is 1.75% (inactive). For the same compound, the inhibition in assay [7] was -3.82% (inactive); in assay [8] it was -4.55% (inactive).
In the case of `Cc1ccc(C(=O)Nc2ccc3c(c2)OCO3)cc1S(=O)(=O)N1CCCC1`, the viability in assay [1] was 102%; in assay [3], 102% (inactive); in assay [4] it was 67.3% (inactive); in assay [5], 82.6% (inactive); in assay [6] (setting [9]), 83.3%; in assay [6] (setting [10]), 82.6%. For the same compound, in assay [2], the Her2 level was 89% (inactive). The differential viability (reversal) in assay [6] (H69AR cells + 2 uM doxorubicin) was -0.715% (inactive). The inhibition is -4% (inactive) in assay [7] and 2.54% (inactive) in assay [8].
For `CC1=C(C)[N+](=O)C2CCCCC2N1[O-]` (stereo not given), the viability is 89% in assay [1]; 89% (inactive) in assay [3]; 104% (inactive) in assay [4]; 94.4% (inactive) in assay [5]; 84.6% in assay [6] (setting [9]); 94.4% in assay [6] (setting [10]). Besides, in assay [2], the Her2 level was 112% (inactive). Besides, the differential viability (reversal) in assay [6] (H69AR cells + 2 uM doxorubicin) is 9.79% (inactive). The inhibition was -5.97% (inactive) in assay [7] and -9.34% (inactive) in assay [8].
On to `Cc1c(C(=O)O)oc2ccc(S(=O)(=O)NCCC3=CCCCC3)cc12`, for which the viability in assay [1] is 100%; in assay [3], 100% (inactive); in assay [4], 95.9% (inactive); in assay [5], 101% (inactive); in assay [6] (setting [9]) it was 94.3%; in assay [6] (setting [10]), 101%. In assay [2], the Her2 level was 98.5% (inactive). Besides, the differential viability (reversal) in assay [6] (H69AR cells + 2 uM doxorubicin) is 6.48% (inactive). The inhibition in assay [7] is -3.16% (inactive); in assay [8], -9.52% (inactive).
Turning to `C=C(C)CSc1nnc(-c2cccc(S(=O)(=O)N(C)C)c2)n1-c1cc(OC)ccc1OC`, the viability in assay [1] was 75%; in assay [3], 75% (inactive); in assay [4], 95.4% (inactive); in assay [5], 95.9% (inactive); in assay [6] (setting [9]) it was 90.9%; in assay [6] (setting [10]), 95.9%. Besides, the Her2 level in assay [2] was 93.5% (inactive). In addition, in assay [6] (H69AR cells + 2 uM doxorubicin), the differential viability (reversal) was 4.91% (inactive). The inhibition is -3.55% (inactive) in assay [7] and -2.55% (inactive) in assay [8].
For `O=C(NC12CC3CC(CC(C3)C1)C2)c1cncc(O)c1`, the viability in assay [1] is 104%; in assay [3], 104% (inactive); in assay [4] it was 88.2% (inactive); in assay [5], 85.6% (inactive); in assay [6] (setting [9]), 94.9%; in assay [6] (setting [10]) it was 85.6%. Further, the Her2 level in assay [2] is 89% (inactive). Moreover, the differential viability (reversal) in assay [6] (H69AR cells + 2 uM doxorubicin) was -9.31% (inactive). Also, the results for the inhibition in assay [7] and in assay [8] were -6.36% (inactive) and 0.32% (inactive), respectively.

As usually defined, the viability is a read-out of living cells in per cent, often relative to untreated cells. The inhibition is the drop in the measured response relative to a control, in per cent.
